# From ChEMBL document CHEMBL1949646, “Design, synthesis, in vitro antimicrobial and anticancer activity of novel methylenebis-isoxazolo[4,5-b]azepines derivatives” (Eur J Med Chem, 2012)
# Legend:
# [1] = test system: Bacillus subtilis; test: Antibacterial activity against Bacillus subtilis after 24 to 28 hrs by agar diffusion method; assay type: functional
# [2] = test system: Lactococcus lactis; test: Antibacterial activity against Streptococcus lactis after 24 to 28 hrs by agar diffusion method; assay type: functional
# [3] = test system: Escherichia coli; test: Antibacterial activity against Escherichia coli after 24 to 28 hrs by agar diffusion method; assay type: functional
# [4] = test system: Pseudomonas aeruginosa; test: Antibacterial activity against Pseudomonas aeruginosa after 24 to 28 hrs by agar diffusion method; assay type: functional
# [5] = test system: Aspergillus flavus; test: Antifungal activity against Aspergillus flavus after 5 days by agar diffusion method; assay type: functional; settings: 120 h
# [6] = test system: Trichoderma viride; test: Antifungal activity against Trichoderma viride after 5 days by agar diffusion method; assay type: functional; settings: 120 h
# [7] = test system: MCF7; test: Cytotoxicity against human estrogen receptor-positive MCF7 cells after 48 hrs by MTT assay; assay type: functional, cell-based; settings: MCF7, 48 h
# Outline: (§1)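 Cells kept in a humidified 5% CO2 incubator. Compounds diluted in culture medium and added to wells alongside a vehicle control. After MTT, supernatant removed, formazan dissolved in DMSO, and absorbance read at 540 nm. Percentage growth inhibition calculated. At least three independent assays.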
# [8] = test system: MDA-MB-231; test: Cytotoxicity against human estrogen receptor-negative MDA-MB-231 cells after 48 hrs by MTT assay; assay type: functional, cell-based; settings: MDA-MB-231, 48 h; outline: as §1
# [9] = test system: HEK293; test: Cytotoxicity against human HEK293 cells after 48 hrs by MTT assay; assay type: cell-based; settings: HEK293, 48 h; outline: as §1
SMILES,MIC [1] [µg/mL],MIC [2] [µg/mL],MIC [3] [µg/mL],MIC [4] [µg/mL],MIC [5] [µg/mL],MIC [6] [µg/mL],IC50 [7] [µM],IC50 [8] [µM],IC50 [9] [µM]
Cc1noc2c1N=C(c1ccccc1)CC(c1cc(Cc3ccc(O)c(C4CC(c5ccccc5)=Nc5c(C)noc5C4)c3)ccc1O)C2 (stereo not given),35,40,40,35,40,40,80.6,82.6,85.4
Cc1noc2c1N=C(c1ccc(Br)cc1)CC(c1cc(Cc3ccc(O)c(C4CC(c5ccc(Br)cc5)=Nc5c(C)noc5C4)c3)ccc1O)C2 (stereo not given),30,25,27,30,30,32,34.2,51.2,54.5
Cc1noc2c1N=C(c1ccc([N+](=O)[O-])cc1)CC(c1cc(Cc3ccc(O)c(C4CC(c5ccc([N+](=O)[O-])cc5)=Nc5c(C)noc5C4)c3)ccc1O)C2 (stereo not given),30,26,28,28,30,30,36.3,53.4,55.6
Cc1noc2c1N=C(c1ccc(Cl)cc1)CC(c1cc(Cc3ccc(O)c(C4CC(c5ccc(Cl)cc5)=Nc5c(C)noc5C4)c3)ccc1O)C2 (stereo not given),28,25,28,30,32,30,30.4,52.5,53.3
COc1ccc(C2=Nc3c(C)noc3CC(c3cc(Cc4ccc(O)c(C5CC(c6ccc(OC)cc6)=Nc6c(C)noc6C5)c4)ccc3O)C2)cc1 (stereo not given),35,30,35,32,35,40,40.4,58.1,57.4
Cc1ccc(C2=Nc3c(C)noc3CC(c3cc(Cc4ccc(O)c(C5CC(c6ccc(C)cc6)=Nc6c(C)noc6C5)c4)ccc3O)C2)cc1 (stereo not given),35,32,35,40,35,38,42.3,61.1,63.4
Cc1noc2c1N=C(c1ccccc1O)CC(c1cc(Cc3ccc(O)c(C4CC(c5ccccc5O)=Nc5c(C)noc5C4)c3)ccc1O)C2 (stereo not given),38,35,36,38,38,40,44.3,63.4,65.5
Cc1noc2c1N=C(c1ccco1)CC(c1cc(Cc3ccc(O)c(C4CC(c5ccco5)=Nc5c(C)noc5C4)c3)ccc1O)C2 (stereo not given),20,22,16,14,20,16,12.5,10.3,30.2
Cc1noc2c1N=C(c1cccs1)CC(c1cc(Cc3ccc(O)c(C4CC(c5cccs5)=Nc5c(C)noc5C4)c3)ccc1O)C2 (stereo not given),19,20,14,12,15,14,10.2,18.2,10.3
CCn1cc(C(=O)O)c(=O)c2ccc(C)nc21 [NALIDIXIC ACID],30,25,28,30,–,–,–,–,–
